Activity calls are given as the source filed them.
Experiments:
Schistosoma mansoni [1] = experiment: Antischistosomal activity against schistosomula of Schistosoma mansoni at 25 uM by throughput high content image analysis; format: functional, organism-based
Procedure, shortened: (§1)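 Puerto Rican (NMRI) strain cercariae were mechanically transformed to schistosomula. About 120 larvae were co-cultured with compound for 72 hr at 37 °C, 5% CO2, at 0.625% DMSO final. Controls were DMSO and auranofin. Motility and phenotype were scored by automated image analysis, with a hit threshold of ≤-0.15 (phenotype) and ≤-0.35 (motility) in ≥70% of larvae. Runs were in duplicate, and IC50 was estimated from dose-response curves.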

Schistosoma mansoni [2] = experiment: Antischistosomal activity against schistosomula of Schistosoma mansoni assessed as effect on parasite motility by throughput high content image analysis; format: functional, organism-based; procedure, shortened: as §1
Schistosoma mansoni [3] = experiment: Antischistosomal activity against schistosomula of Schistosoma mansoni assessed as effect on parasite phenotype by throughput high content image analysis; format: functional, organism-based; procedure, shortened: as §1
[4] = Selectivity index, ratio of IC50 for human HepG2 cells to IC50 for antischistosomal activity against schistosomula of Schistosoma mansoni assessed as effect on parasite phenotype; format: toxicity; details: read-out: Ratio IC50
Procedure, shortened: (§2)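 Selectivity index was calculated as the CC50 from the HepG2 or MDBK MTT assay divided by the schistosomula phenotype or motility IC50 from the 72 hr image-based screen.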

Schistosoma mansoni [5] = experiment: Antischistosomal activity against adult stage of Schistosoma mansoni assessed as effect on parasite motility after 72 hrs by microscopic method; format: functional, organism-based
Procedure, shortened: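 Mice were infected percutaneously with 200 cercariae, and adults were recovered by portal perfusion at seven weeks. Three worm pairs per well in modified DMEM with 10% FCS were given compound at 50, 25, 12.5 and 6.25 µM final (0.3% DMSO) for 72 hr at 37 °C, 5% CO2. Controls were DMSO and auranofin. Worms were scored manually by microscopy at 24, 48 and 72 hr. Experiments were run in duplicate.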

[6] = Selectivity index, ratio of IC50 for human HepG2 cells to IC50 for antischistosomal activity against schistosomula of Schistosoma mansoni assessed as effect on parasite motility; format: toxicity; details: read-out: Ratio IC50; procedure, shortened: as §2
[7] = Cytotoxicity against MDBK cells after 24 hrs by MTT assay; format: cell-based, Bos taurus; details: cattle
Procedure, shortened: (§3)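 Cells were grown to about 80% confluence (HepG2 in BME, MDBK in EMEM, each with 10% FBS). They were seeded at 2.5 x10^4 per well and rested 24 hr, then exposed 24 hr to compound at 100–0.01 µM (1.25% DMSO). Controls were DMSO and 1% Triton X-100. Viability was read by MTT, and CC50 came from dose-response curves run in triplicate.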

[8] = Cytotoxicity against human HepG2 cells after 24 hrs by MTT assay; format: cell-based; procedure, shortened: as §3
Fasciola hepatica [9] = experiment: Antifasciola activity against newly excysted juveline stage of Fasciola hepatica Italian assessed as effect on parasite motility after 72 hrs; format: functional, organism-based
Procedure, shortened: (§4)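 NEJs came from Italian-strain metacercariae, excysted either by pepsin/HCl or by needle rupture, then 1 hr in sodium tauroglycocholate. They were plated at 25 per well in RPMI-1640 with 1% FCS. Screening was at 25 and 12.5 µM, then titration from 10 to 0.625 µM (0.16% DMSO). Controls were DMSO and 10 µM triclabendazole. Motility and phenotype were scored at 72 hr, with IC50 from dose-response curves.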

Fasciola hepatica [10] = experiment: Antifasciola activity against immature stage of Fasciola hepatica Italian assessed as effect on parasite motility after 72 hrs; format: functional, organism-based
[11] = Selectivity index, ratio of IC50 for MDBK cells to IC50 for antischistosomal activity against schistosomula of Schistosoma mansoni assessed as effect on parasite phenotype; format: toxicity; details: cattle, read-out: Ratio IC50; procedure, shortened: as §2
[12] = Selectivity index, ratio of IC50 for MDBK cells to IC50 for newly excysted juveline stage of Fasciola hepatica Italian assessed as effect on parasite motility; format: toxicity; details: cattle, read-out: Ratio IC50
Procedure, shortened: (§5)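 Selectivity index was calculated as the CC50 from the HepG2 or MDBK MTT assay divided by the F. hepatica NEJ phenotype or motility IC50 from the 72 hr manual scoring assay.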

Fasciola hepatica [13] = experiment: Antifasciola activity against newly excysted juveline stage of Fasciola hepatica Italian assessed as effect on parasite phenotype after 72 hrs; format: functional, organism-based; procedure, shortened: as §4
[14] = Selectivity index, ratio of IC50 for human HepG2 cells to IC50 for newly excysted juveline stage of Fasciola hepatica Italian assessed as effect on parasite motility; format: toxicity; details: read-out: Ratio IC50; procedure, shortened: as §5
Fasciola hepatica [15] = experiment: Antifasciola activity against adult stage of Fasciola hepatica Italian assessed as effect on parasite motility after 72 hrs; format: functional, organism-based
[16] = Selectivity index, ratio of IC50 for MDBK cells to IC50 for antischistosomal activity against schistosomula of Schistosoma mansoni assessed as effect on parasite motility; format: toxicity; details: cattle, read-out: Ratio IC50; procedure, shortened: as §2
[17] = Selectivity index, ratio of IC50 for MDBK cells to IC50 for newly excysted juveline stage of Fasciola hepatica Italian assessed as effect on parasite phenotype; format: toxicity; details: cattle, read-out: Ratio IC50; procedure, shortened: as §5
[18] = Selectivity index, ratio of IC50 for human HepG2 cells to IC50 for newly excysted juveline stage of Fasciola hepatica Italian assessed as effect on parasite phenotype; format: toxicity; details: read-out: Ratio IC50; procedure, shortened: as §5

| IC50 (Schistosoma mansoni [2]) [µM] | IC50 (Schistosoma mansoni [3]) [µM] | Structure (SMILES) | CC50 at 24 h [7] [µM] | CC50 at 24 h [8] [µM] | other results |
| --- | --- | --- | --- | --- | --- |
| 18.2 | 25.4 | CC1=C(C(=O)Cc2ccc(C(C)C)cc2)C(C)(C)CCC1 | > 100 | 71.7 | Activity (Schistosoma mansoni [1]): Active; selectivity ratio [4]: 2.8; IC50 (Schistosoma mansoni [5]): > 50 µM; selectivity ratio [6]: 3.9 |
| 6.4 | 22.9 | COc1ccc2c(c1)C(=O)C(=O)[C@@H]1C(C)(C)CCC[C@]21C (relative stereo) | > 100 | 84.9 | Activity (Schistosoma mansoni [1]): Active; selectivity ratio [4]: 3.7; IC50 (Schistosoma mansoni [5]): > 50 µM; selectivity ratio [6]: 13.2 |
| 10.3 | 14.2 | COc1ccc2c(c1)[C@@]1(C)CCCC(C)(C)[C@@H]1CC2=O (relative stereo) | 70.6 | 33.1 | IC50 (Fasciola hepatica [9]): 8.4 µM; IC50 (Fasciola hepatica [10]): 14.6 µM; selectivity ratio [11]: 5; Activity (Schistosoma mansoni [1]): Active; selectivity ratio [12]: 8.3; selectivity ratio [4]: 2.3; IC50 (Schistosoma mansoni [5]): > 50 µM; IC50 (Fasciola hepatica [13]): 9.9 µM; selectivity ratio [14]: 3.9; selectivity ratio [6]: 3.2; IC50 (Fasciola hepatica [15]): 39.9 µM; selectivity ratio [16]: 6.9; selectivity ratio [17]: 7.1; selectivity ratio [18]: 3.3 |
| 13 | 25 | CC1(C)CCC[C@]2(C)c3ccccc3C(=O)C(=O)[C@H]12 (relative stereo) | > 100 | > 100 | Activity (Schistosoma mansoni [1]): Active; IC50 (Schistosoma mansoni [5]): > 50 µM |
| 26.5 | 43.7 | COc1ccc2c(c1)[C@@]1(C)CCCC(C)(C)[C@H]1C(=O)C2=O (relative stereo) | > 100 | > 100 | – |
| 27.3 | 39.9 | CC1=C(C(O)Cc2ccc(C(C)C)cc2)C(C)(C)CCC1 (centres undefined) | > 100 | > 100 | – |
| 21.9 | 28 | CC1(C)CCC[C@]2(C)c3ccc(O)cc3C(=O)C[C@@H]12 (relative stereo) | > 100 | 65.1 | selectivity ratio [4]: 2.3; selectivity ratio [6]: 3 |
| 43.6 | 43.8 | COc1cc(CC(O)C2=C(C)CCCC2(C)C)cc(OC)c1OC (centres undefined) | > 100 | > 100 | – |
| 26.2 | 21.9 | CC(C)c1cc2c(cc1O)C(=O)C[C@H]1C(C)(C)CCC[C@]21C | 63.8 | 80 | IC50 (Fasciola hepatica [9]): 13.1 µM; selectivity ratio [11]: 2.9; selectivity ratio [12]: 4.9; selectivity ratio [4]: 3.7; IC50 (Fasciola hepatica [13]): 16.8 µM; selectivity ratio [14]: 6.1; selectivity ratio [6]: 3.1; selectivity ratio [16]: 2.4; selectivity ratio [17]: 3.8; selectivity ratio [18]: 4.8 |
| 27.9 | 43.4 | COc1ccc2c(c1)CC[C@H]1C(C)(C)CCC[C@]21C (relative stereo) | > 100 | 89 | selectivity ratio [4]: 2.1; selectivity ratio [6]: 3.3 |
| 17.6 | 28.6 | COc1ccc2c(c1)C(=O)C[C@H]1C(C)(C)CCC[C@]21C (relative stereo) | > 100 | > 100 | – |
| 14.7 | 39.5 | CC1(C)CCC[C@]2(C)c3ccccc3C(=O)C[C@@H]12 (relative stereo) | > 100 | 84.2 | selectivity ratio [4]: 2.1; selectivity ratio [6]: 5.7 |
| 26.6 | 44.1 | COc1ccc2c(c1)[C@@]1(C)CCCC(C)(C)[C@@H]1CC2 (relative stereo) | > 100 | > 100 | – |

Continued, molecule first:

| Structure (SMILES) | IC50 (Schistosoma mansoni [2]) [µM] | IC50 (Schistosoma mansoni [3]) [µM] | CC50 at 24 h [7] [µM] | CC50 at 24 h [8] [µM] | other results |
| --- | --- | --- | --- | --- | --- |
| COc1ccc(CC/C=C(\C)CCC=C(C)C)cc1 | 40.1 | 39.4 | > 100 | > 100 | – |
| COc1ccc(CC(=O)C2=C(C)CCCC2(C)C)cc1 | 19.1 | 25.3 | 91.1 | > 100 | selectivity ratio [11]: 3.6; Activity (Schistosoma mansoni [1]): Active; IC50 (Schistosoma mansoni [5]): > 50 µM; selectivity ratio [16]: 4.8 |
| CC1=C(C(=O)Cc2ccc(C(C)(C)C)cc2)C(C)(C)CCC1 | 18.9 | 28 | > 100 | > 100 | – |
| COc1cccc(CC/C=C(\C)CCC=C(C)C)c1 | 27.1 | 43.9 | > 100 | > 100 | – |
| COc1cccc(CC(O)C2=C(C)CCCC2(C)C)c1 (centres undefined) | 23.5 | 39.9 | > 100 | > 100 | – |
| COc1cc(CC(=O)C2=C(C)CCCC2(C)C)cc(OC)c1OC | 27.2 | 43.7 | > 100 | > 100 | – |
| CC1=C(C(=O)Cc2ccccc2)C(C)(C)CCC1 | 26 | 43.8 | > 100 | > 100 | – |
| CC(C)=CCC/C(C)=C/CCc1ccccc1 | 43.8 | 43.8 | > 100 | > 100 | – |
| COc1ccc(CC(O)C2=C(C)CCCC2(C)C)cc1 (centres undefined) | 26.4 | 42.5 | > 100 | > 100 | – |
| CC1=C(C(O)Cc2ccc(C(C)(C)C)cc2)C(C)(C)CCC1 (centres undefined) | 25.6 | 40.2 | > 100 | > 100 | – |
| CC1=C(C(O)Cc2ccccc2)C(C)(C)CCC1 (centres undefined) | 21.5 | 43.6 | > 100 | > 100 | – |
| COc1cccc(CC(=O)C2=C(C)CCCC2(C)C)c1 | 28.1 | 41.4 | > 100 | > 100 | – |
